From ChEMBL document CHEMBL4028811, “Discovery of 2-substituted 1H-benzo[d]immidazole-4-carboxamide derivatives as novel poly(ADP-ribose)polymerase-1 inhibitors with in vivo anti-tumor activity” (Eur J Med Chem, 2017)

Tests used:
[1] = target: T1, Poly [ADP-ribose] polymerase 1 (Homo sapiens, UniProt P09874); experiment: Inhibition of PARP1 in human MX1 cells assessed as potentiation of temozolomide-induced cytotoxicity at 10 uM after 72 hrs by MTT assay relative to temozolomide alone; format: cell-based
T1 sequence (P09874 whole entry): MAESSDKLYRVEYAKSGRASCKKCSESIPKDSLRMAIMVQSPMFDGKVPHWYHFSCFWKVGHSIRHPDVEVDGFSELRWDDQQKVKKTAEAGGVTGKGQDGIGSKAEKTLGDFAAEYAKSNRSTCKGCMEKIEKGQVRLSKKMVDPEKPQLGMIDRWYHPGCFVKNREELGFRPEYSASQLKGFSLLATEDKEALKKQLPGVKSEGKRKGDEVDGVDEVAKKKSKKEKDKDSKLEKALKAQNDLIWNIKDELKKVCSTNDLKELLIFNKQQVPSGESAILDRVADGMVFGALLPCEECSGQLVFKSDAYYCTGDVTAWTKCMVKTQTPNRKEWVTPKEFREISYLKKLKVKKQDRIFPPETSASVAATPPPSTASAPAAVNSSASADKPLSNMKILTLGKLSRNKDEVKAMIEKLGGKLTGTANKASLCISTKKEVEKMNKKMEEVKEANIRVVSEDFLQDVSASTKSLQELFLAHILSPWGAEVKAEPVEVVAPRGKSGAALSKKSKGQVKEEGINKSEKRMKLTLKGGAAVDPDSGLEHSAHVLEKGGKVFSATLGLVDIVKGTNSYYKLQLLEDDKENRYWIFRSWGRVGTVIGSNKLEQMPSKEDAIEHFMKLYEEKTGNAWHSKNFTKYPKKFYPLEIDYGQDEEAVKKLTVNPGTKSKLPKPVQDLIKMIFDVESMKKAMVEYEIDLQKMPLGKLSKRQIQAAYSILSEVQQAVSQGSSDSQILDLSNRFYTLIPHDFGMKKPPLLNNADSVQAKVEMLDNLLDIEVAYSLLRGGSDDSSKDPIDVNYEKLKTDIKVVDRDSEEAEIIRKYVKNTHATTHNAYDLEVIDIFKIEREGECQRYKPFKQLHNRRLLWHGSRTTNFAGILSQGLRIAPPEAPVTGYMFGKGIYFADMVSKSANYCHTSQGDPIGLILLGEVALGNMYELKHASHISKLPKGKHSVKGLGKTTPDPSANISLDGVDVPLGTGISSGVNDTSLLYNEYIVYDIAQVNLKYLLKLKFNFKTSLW
How it was run: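 MX-1 cells seeded at 2000/well and exposed for 72 h to TMZ (0–0.5 mmol/L) with or without PARP inhibitor fixed at 10 μmol/L. Survival read by MTT. PF50 = IC50 of TMZ alone / IC50 of TMZ + inhibitor.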

[2] = species on record: Homo sapiens; experiment: Selectivity ratio of IC50 for recombinant human PARP2 to IC50 for recombinant human PARP1
How it was run: (§1)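 Human recombinant PARP2 (and PARP1) expressed and purified, inhibition measured by ELISA, with AZD2281 as positive control. IC50 from concentration–response fitting.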

[3] = target: T1, Poly [ADP-ribose] polymerase 1; experiment: Inhibition of recombinant human PARP1 expressed in Escherichia coli BL21(DE3) using histone as substrate measured after 1 hr in presence of biotinylated NAD+ by ELISA
[4] = target: Poly [ADP-ribose] polymerase 2 (Homo sapiens, UniProt Q9UGN5); experiment: Inhibition of recombinant human PARP2 expressed in Escherichia coli BL21(DE3) using histone as substrate measured after 1 hr in presence of biotinylated NAD+ by ELISA; how it was run: as §1
Poly [ADP-ribose] polymerase 2, sequence (Q9UGN5 whole entry): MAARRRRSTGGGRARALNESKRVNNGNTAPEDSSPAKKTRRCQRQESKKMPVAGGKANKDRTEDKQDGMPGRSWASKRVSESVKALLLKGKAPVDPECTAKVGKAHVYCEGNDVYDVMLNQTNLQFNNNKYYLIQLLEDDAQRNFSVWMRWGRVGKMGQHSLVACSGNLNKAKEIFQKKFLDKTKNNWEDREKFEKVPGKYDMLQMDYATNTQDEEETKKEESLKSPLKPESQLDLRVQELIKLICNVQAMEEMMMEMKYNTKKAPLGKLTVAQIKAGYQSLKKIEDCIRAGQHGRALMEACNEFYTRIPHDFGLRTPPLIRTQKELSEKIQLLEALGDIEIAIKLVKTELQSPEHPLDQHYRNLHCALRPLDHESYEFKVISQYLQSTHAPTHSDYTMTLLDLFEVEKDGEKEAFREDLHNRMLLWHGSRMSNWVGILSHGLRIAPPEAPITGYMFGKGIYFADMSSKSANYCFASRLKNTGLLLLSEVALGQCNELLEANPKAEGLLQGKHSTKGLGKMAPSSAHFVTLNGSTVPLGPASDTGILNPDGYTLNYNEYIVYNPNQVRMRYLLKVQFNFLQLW

[5] = target: T1, Poly [ADP-ribose] polymerase 1; experiment: Inhibition of recombinant human PARP1 expressed in Escherichia coli BL21(DE3) using sheared DNA as substrate measured after 1 hr in presence of NAD+
[6] = test system: MX1; experiment: Anti-tumor activity against human MX1 cells xenografted in BALB/c mouse assessed as tumor weight at 50 mg/kg, po administered once daily via gavage for 5 days measured after 11 days (reference value: 4.09 +/- 0.64 g); format: functional
How it was run: (§2)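 Female athymic BALB/c nude mice, 8–10 weeks old, implanted s.c. with 1×10^6 MX-1 cells in 0.1 mL PBS. Day 6: grouped at 6/group, tumors 100–300 mm³. Oral gavage once daily. TMZ 50 mg/kg/day for 5 days; single-agent test compound 50 mg/kg/day for 10 days; combinations both orally for 5 days. Body weight and tumor volume measured twice weekly; euthanized day 11.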

[7] = test system: Mus musculus; experiment: Toxicity in BALB/c mouse assessed as change in body weight at 50 mg/kg, po administered once daily via gavage for 5 days measured twice every week up to 11 days (reference value: 5.32 g); format: organism-based; settings: in vivo; how it was run: as §2
[8] = test system: MX1; experiment: Anti-tumor activity against human MX1 cells xenografted in BALB/c mouse assessed as tumor growth inhibition at 50 mg/kg, po administered once daily via gavage for 5 days measured after 11 days relative to control; format: functional; how it was run: as §2

IC50 [3] [nM]	Structure (SMILES)	other results
101	NC(=O)c1cccc2[nH]c(C(=O)NC3CCNCC3)nc12	PF50 [1]: 1.75; Ratio IC50 [2]: < 10
111	CC(C)CCN1CCC(NC(=O)c2nc3c(C(N)=O)cccc3[nH]2)CC1	–
29	NC(=O)c1cccc2[nH]c(C(=O)N3CCNC(=O)C3)nc12	–
34	NC(=O)c1cccc2[nH]c(C(=O)NC3CCN(CC(F)(F)F)CC3)nc12	PF50 [1]: 0.93; Ratio IC50 [2]: < 10; IC50 [4]: 100 nM
42	NC(=O)c1cccc2[nH]c(C(=O)N3CCNCC3)nc12	–
> 100	CCC(=O)N1CCN(C(=O)c2nc3c(C(N)=O)cccc3[nH]2)CC1	–
316	NC(=O)c1cccc2[nH]c(C(=O)N3CCC(NC4CCNCC4)CC3)nc12	–
30	CCC(CC)N1CCC(NC(=O)c2nc3c(C(N)=O)cc(F)cc3[nH]2)CC1	–
40	CCN1CCC(NC(=O)c2nc3c(C(N)=O)cccc3[nH]2)CC1	–
152	CC(C)(C)OC(=O)N1CCN(C(=O)c2nc3c(C(N)=O)cccc3[nH]2)CC1	–
80	CC(C)(C)OC(=O)NC1CCN(C(=O)c2nc3c(C(N)=O)cc(F)cc3[nH]2)CC1	–
–	CC(C)(C)OC(=O)N1CCCC(NC(=O)c2nc3c(C(N)=O)cccc3[nH]2)C1 (stereo unspecified)	IC50 [5]: 1150 nM
83	NC(=O)c1cccc2[nH]c(C(=O)NC3CCN(C(=O)C(F)(F)F)CC3)nc12	–
12	NC(=O)c1cc(F)cc2[nH]c(C(=O)N3CCC(N)C3)nc12 (stereo unspecified)	PF50 [1]: 1.07; Ratio IC50 [2]: < 10; IC50 [4]: 19 nM
29	NC(=O)c1cccc2[nH]c(C(=O)N3CCC(N)CC3)nc12	PF50 [1]: 1.99; Ratio IC50 [2]: < 10; IC50 [4]: 73 nM
15	NC(=O)c1cc(F)cc2[nH]c(C(=O)N3CCNC(=O)C3)nc12	–
–	CC(C)CCN1CCCC(NC(=O)c2nc3c(C(N)=O)cccc3[nH]2)C1 (stereo unspecified)	IC50 [5]: 708 nM
–	NC(=O)c1cccc2[nH]c(C(=O)NC3CCN(C4CCCCC4)C3)nc12 (stereo unspecified)	IC50 [5]: > 1000 nM
2.76	NC(=O)c1cc(F)cc2[nH]c(C(=O)N3CCC(N)CC3)nc12	PF50 [1]: 0.98; Ratio IC50 [2]: < 10; IC50 [4]: 24 nM
250	CC(C)(C)OC(=O)N1CCC(NC2CCN(C(=O)c3nc4c(C(N)=O)cccc4[nH]3)CC2)CC1	–
92	CC(C)CN1CCC(NC(=O)c2nc3c(C(N)=O)cccc3[nH]2)CC1	–
311	NC(=O)c1cccc2[nH]c(C(=O)NC3CCN(C4CCCCC4)CC3)nc12	–
49	CCCN1CCC(NC(=O)c2nc3c(C(N)=O)cccc3[nH]2)CC1	–
–	NC(=O)c1cccc2[nH]c(C(=O)NC3CCCN(C4CCCCC4)C3)nc12 (stereo unspecified)	IC50 [5]: 382 nM
> 100	CC[C@@H]1CN(C(=O)c2nc3c(C(N)=O)cccc3[nH]2)CCN1C(=O)OC(C)(C)C	–
968	CC(C)(C)OC(=O)NC1CCN(C(=O)c2nc3c(C(N)=O)cccc3[nH]2)CC1	–
–	NC(=O)c1cccc2[nH]c(C(=O)NC3CCNC3)nc12 (stereo unspecified)	IC50 [5]: 343 nM
116	NC(=O)c1cccc2[nH]c(C(=O)N3C[C@H]4CCCN[C@H]4C3)nc12	–
–	Cn1nnc2c(C(N)=O)ncn2c1=O [TEMOZOLOMIDE]	Activity [6]: 1.57 g; Activity [7]: 0.02 g; T/C [8]: 38%; inhibition in vivo at 50 mg/kg ([8]; Mus musculus, MX1, po, read-out: TGI): 62%
